The record followed here is ChEMBL document CHEMBL4308845, “Allosteric Activation of Striatal-Enriched Protein Tyrosine Phosphatase (STEP, PTPN5) by a Fragment-like Molecule” (J Med Chem, 2019).

Calls of active or inactive are those of the source. No cut-off for these calls is given here. Bounds are passed on as bounds.

Series [1] addresses T1, Tyrosine-protein phosphatase non-receptor type 5 (Homo sapiens) (UniProt P54829).
T1 sequence (whole entry): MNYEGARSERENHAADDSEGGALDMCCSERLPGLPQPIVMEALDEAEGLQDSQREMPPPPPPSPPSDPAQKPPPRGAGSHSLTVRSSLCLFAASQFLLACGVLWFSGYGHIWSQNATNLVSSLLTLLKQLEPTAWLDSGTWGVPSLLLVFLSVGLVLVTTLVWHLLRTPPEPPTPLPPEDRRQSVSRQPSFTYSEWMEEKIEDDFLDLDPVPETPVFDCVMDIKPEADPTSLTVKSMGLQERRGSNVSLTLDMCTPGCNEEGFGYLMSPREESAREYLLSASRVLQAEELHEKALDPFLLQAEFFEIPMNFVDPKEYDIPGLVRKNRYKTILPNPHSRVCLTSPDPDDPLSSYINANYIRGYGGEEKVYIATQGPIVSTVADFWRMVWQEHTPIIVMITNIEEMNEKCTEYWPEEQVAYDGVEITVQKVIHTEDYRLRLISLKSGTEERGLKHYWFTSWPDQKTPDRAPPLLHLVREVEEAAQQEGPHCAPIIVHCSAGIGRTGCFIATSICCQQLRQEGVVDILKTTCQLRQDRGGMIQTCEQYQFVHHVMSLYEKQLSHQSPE
As to the kind of experiment: Binding affinity to human 15N-labeled STEP PTP domain (281 to 563 residues) expressed in Escherichia coli OD2 assessed as induction of chemical perturbation at 500 uM by 1H,15N TROSY NMR spectral analysis. In a few lines: (§1)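 40 μM 15N-labelled STEP PTP domain in 20 mM Tris-d11, 100 mM NaCl, 1 mM TCEP, pH 7.4, 8% D2O, 1% DMSO-d6, 298 K. TROSY spectra used 192 transients and 64 indirect points. Binders were called by manual comparison with the protein-only reference spectrum.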

The species named for series [2] is Homo sapiens. The series can be described thus: Binding affinity to human STEP46 (197 to 565 residues) expressed in Escherichia coli BL21(DE3) at 500 uM by SYPRO Orange dye based DSF. In a few lines: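 Final mix was 5 μM STEP46, 25× SYPRO Orange, 500 μM fragment, 1% DMSO in 20 mM HEPES pH 7.5, 50 mM NaCl, 1 mM TCEP, in duplicate. Samples were heated 25→95 °C at 1 °C/min, read every 0.5 °C. Tm was taken from the first-derivative minimum. ΔTm ≥0.5 °C versus DMSO counted as a hit.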

For series [3], the species on record is Homo sapiens. The series can be described thus: Binding affinity to human STEP46 (197 to 565 residues) expressed in Escherichia coli BL21(DE3) by MST method.
Series [4] is filed under the species Homo sapiens. The series can be described thus: Binding affinity to human STEP46 (197 to 565 residues) expressed in Escherichia coli BL21(DE3) at 250 uM by STD-NMR method. The method, boiled down: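 Saturation was 3 s Gaussian pulse train, on-resonance −0.2 ppm, off-resonance 60 ppm. A 30 ms spin-lock suppressed protein signal, and the difference spectrum was taken.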

Series [5] deals with Tyrosine-protein phosphatase non-receptor type 5 (Homo sapiens) (UniProt P54829). The series can be described thus: Binding affinity to human 15N-labeled STEP PTP domain (281 to 563 residues) expressed in Escherichia coli OD2 assessed as induction of chemical perturbation at 2 mM by 1H,15N TROSY NMR spectral analysis. In a few lines: as §1
Compound in series [6]: N=C(N)Nc1cc(C2CCNCC2)cc(C(F)(F)F)c1
The series can be described thus: Activation of human STEP PTP domain (281 to 563 residues) expressed in Escherichia coli BL21(DE3) assessed as Km for substrate at 500 uM using pFyn peptide substrate after 60 mins by RapidFire MS/MS assay (reference value: 60.8 +/- 7.9 uM).

Compound in series [7]: N=C(N)Nc1cc(C2CCNCC2)cc(C(F)(F)F)c1
As to the kind of experiment: Activation of human STEP PTP domain (281 to 563 residues) expressed in Escherichia coli BL21(DE3) assessed as Kcat at 500 uM using pFyn peptide substrate after 60 mins by RapidFire MS/MS assay (reference value: 0.024 +/- 0.002 /s).

Regarding `CC(N)Cc1cccc(C(F)(F)F)c1` (stereo not given), in series [1], the result was inactive.
As for `CC(N)Cc1cc(O)cc(C(F)(F)F)c1` (stereo not given), the result in the series listed under Homo sapiens [2], in the series filed under Homo sapiens [3] and in the series filed under Homo sapiens [4] was Active. Further, the Activity in series [1] is > 5 mM.
As to `CC(N)Cc1cc(N)cc(C(F)(F)F)c1` (stereo not given), the result in series [1] was inactive.
Turning to `N=C(N)Nc1cccc(C(F)(F)F)c1`, the outcome in series [1] was Active.
For SODIUM ORTHOVANAD, the result in series [5] was Active.

B1: Tyrosine-protein phosphatase non-receptor type 5 (Homo sapiens), P54829 (protein)
chain: MNYEGARSERENHAADDSEGGALDMCCSERLPGLPQPIVMEALDEAEGLQDSQREMPPPPPPSPPSDPAQKPPPRGAGSHSLTVRSSLCLFAASQFLLACGVLWFSGYGHIWSQNATNLVSSLLTLLKQLEPTAWLDSGTWGVPSLLLVFLSVGLVLVTTLVWHLLRTPPEPPTPLPPEDRRQSVSRQPSFTYSEWMEEKIEDDFLDLDPVPETPVFDCVMDIKPEADPTSLTVKSMGLQERRGSNVSLTLDMCTPGCNEEGFGYLMSPREESAREYLLSASRVLQAEELHEKALDPFLLQAEFFEIPMNFVDPKEYDIPGLVRKNRYKTILPNPHSRVCLTSPDPDDPLSSYINANYIRGYGGEEKVYIATQGPIVSTVADFWRMVWQEHTPIIVMITNIEEMNEKCTEYWPEEQVAYDGVEITVQKVIHTEDYRLRLISLKSGTEERGLKHYWFTSWPDQKTPDRAPPLLHLVREVEEAAQQEGPHCAPIIVHCSAGIGRTGCFIATSICCQQLRQEGVVDILKTTCQLRQDRGGMIQTCEQYQFVHHVMSLYEKQLSHQSPE
In general, Km refers to the concentration of substrate that gives half-maximal velocity. What is called kcat is the maximal rate divided by the concentration of active sites. Take B1: the Km in series [6] stood at 65.4 µM. In addition, in series [7], the turnover number (kcat) is 0.042 s⁻¹.
